{"source": "paper PMC10319625", "about": "(PNAS Nexus, 2023)", "key": {"[1]": {"test_system": "PANC-1 and MIA PaCa-2", "details": "human pancreatic cancer cell lines, cited from earlier work"}, "[2]": {"experiment": "Mouse xenograft model, body weight", "type": "in vivo", "details": "3 µmol/kg cAQ-mBen or 30 µmol/kg CDDP, every 2 days for 5 times", "method_in_brief": "(§1)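 SAS cells were inoculated subcutaneously into KSN/Slc nude mice. From day 7 after inoculation (day 0), mice received saline, 3 µmol/kg test compound or 30 µmol/kg cisplatin intraperitoneally every 2 days, 5 times. Tumor volume and body weight were recorded at set points to day 10 (n = 9 control and test, n = 8 cisplatin). Statistics: two-way ANOVA with Tukey's test.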"}, "[3]": {"test_system": "primary mouse bone marrow cells (BMCs)", "experiment": "Cell proliferation assay", "type": "cell-based", "details": "BMC (normal cells), 48 h"}, "[4]": {"test_system": "SAS", "experiment": "Cell proliferation assay", "type": "cell-based, human", "details": "48 h"}, "[5]": {"test_system": "HeLa", "experiment": "Cell proliferation assay", "type": "cell-based, human", "details": "48 h"}, "[6]": {"type": "in vivo, mouse", "details": "day 10 of treatment, versus negative control"}, "[7]": {"test_system": "SAS cells", "experiment": "Annexin V/PI staining", "type": "cell-based, human", "details": "5 µM cAQ-mBen or 50 µM CDDP, 24 h", "method_in_brief": "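SAS cells were exposed for 24 h to 5 µM test compound or to 50 µM cisplatin (positive control), then stained with annexin V-FITC and propidium iodide. Positive cells are expressed as % of total cell number per field. Values are mean ± SD of total apoptotic cells (n = 5), compared by one-way ANOVA with Tukey's test.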"}, "[8]": {"test_system": "Ca9-22", "experiment": "Cell proliferation assay", "type": "cell-based, human", "details": "Ca9-22, 48 h"}, "[9]": {"test_system": "liver and kidney of KSN/Slc nude mice", "experiment": "Histopathological analysis of liver and kidney, tumor-free mice", "type": "in vivo, mouse", "details": "10 days treatment", "method_in_brief": "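Tumor-free KSN/Slc nude mice received saline, test compound or cisplatin for 10 days on the xenograft regimen. Liver and kidney sections were HE-stained for histopathology. Glomerulus area was measured (mean ± SD, n = 15 sections from 3 mice) and compared by one-way ANOVA with Tukey's test.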"}, "[10]": {"test_system": "SAS cells xenograft tumors in KSN/Slc nude mice", "experiment": "Mouse xenograft model, tumor volume", "type": "in vivo", "details": "3 µmol/kg cAQ-mBen or 30 µmol/kg CDDP, peritoneally every 2 days for 5 times", "method_in_brief": "as §1"}, "[11]": {"test_system": "SAS cells", "experiment": "Western blot analysis of caspase-3 and PARP-1 cleavages", "type": "cell-based, human", "details": "5 µM cAQ-mBen or 50 µM CDDP, 12 or 24 h"}}, "note": "Read-outs that look alike come from different tables or passages of the source."}
{"molecule": "O=C1c2ccc3c4c(c(NCCN5CCCC5)cc(c24)C(=O)N1CCCN1CCOCC1)C(=O)N(CCCN1CCOCC1)C3=O", "note": "[CM03]", "values": [{"measurement": "expression of hTERT", "setting": "[1]; after 6 h", "value": "remained downregulated"}]}
{"molecule": "N.N.[Cl][Pt][Cl]", "note": "[CDDP, cis-diamminedichloroplatinum(II)]", "values": [{"measurement": "body weight of mice", "setting": "[2]", "value": "considerably reduced"}, {"measurement": "IC50", "setting": "[3]", "value": 1.3, "unit": "µM"}, {"measurement": "IC50", "setting": "[4]", "value": 4.3, "unit": "µM"}, {"measurement": "IC50", "setting": "[5]", "value": 0.5, "unit": "µM"}, {"measurement": "physiological indices of serum (BUN, UA, AST, ALT, CRE, and γ-GTP levels)", "setting": "[6]", "value": "substantial increase"}, {"measurement": "Anx Alone(%), cells positive for annexin V, % of total cell count, Mean", "setting": "[7]", "value": 24.0, "unit": "%"}, {"measurement": "PI (%), cells positive for PI signal, % of total cell count, Mean", "setting": "[7]", "value": 18.5, "unit": "%"}, {"measurement": "IC50", "setting": "[8]", "value": 27.7, "unit": "µM"}, {"measurement": "cell arrangement and size of the glomerulus in the kidney", "setting": "[9]", "value": "significant condensation of the glomerulus area"}, {"measurement": "increase in the tumor volume", "setting": "[10]", "value": "significantly suppressed"}, {"measurement": "digestion of PARP-1 and caspase-3", "setting": "[11]", "value": "observed in a time-dependent manner"}]}
{"molecule": "O=C1c2cc(-c3ccc(CN4CCCC4)cc3)c3c4c(cc(NCCN5CCCC5)c(c24)C(=O)N1CCCN1CCOCC1)C(=O)N(CCCN1CCOCC1)C3=O", "note": "[SOP1812]", "values": [{"measurement": "expression of hTERT", "setting": "[1]; after 24 h", "value": "remained downregulated"}]}
